# Measured values taken from ChEMBL document CHEMBL1157010, “Synthesis and in vivo evaluation of 3,4-disubstituted gababutins” (Bioorg Med Chem Lett, 2010).
# Activity calls are given as the source filed them. The calls are words filed in the database; no cut-off is given here.
# Experiments:
# [1] = Displacement of [3H]gabapentin from Voltage-dependent calcium channel subunit alpha-2/delta in pig cerebral cortex by scintillation counting; format: tissue-based, Sus scrofa
# [2] = test system: Rattus norvegicus; experiment: Sedative activity in rat at > 100 mg/kg, po; format: organism-based; parameters: dose 100 mg/kg, route oral; conditions: in vivo
# [3] = test system: Rattus norvegicus; experiment: Anxiolytic activity in po dosed rat water lick conflict model of anxiety assessed as increase in number of shocks received; format: functional
# Procedure, shortened: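 Rat drinking-conflict model with oral dosing across a range of doses. The read-out was the mean number of shock episodes received per rat over 10 min, where a greater number of shocks indicates reduced anxiety. The minimum effective dose was determined, with significance tested against vehicle (P <0.05).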
# [4] = test system: Rattus norvegicus; experiment: Sedative activity in rat water lick conflict model of anxiety at 100 mg/kg, po; format: organism-based; parameters: dose 100 mg/kg, route oral; conditions: in vivo
# [5] = Tmax in rat; format: ADME, organism-based; conditions: in vivo
# [6] = Clearance in rat; format: ADME, organism-based; conditions: in vivo
# [7] = Elimination half life in rat; format: ADME, organism-based; conditions: in vivo, read-out: beta t1/2 (converted)
# [8] = Lipophilicity, log D at pH 7.4; format: physicochemical; conditions: buffer
# [9] = test system: Rattus norvegicus; experiment: Antiinflammatory activity against carrageenan-induced thermal hyperalgesia in rat assessed as paw withdrawal from heat at 30 mg/kg, po after 2 hrs; format: functional, organism-based; parameters: dose 30 mg/kg
# Procedure, shortened: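 Rats received intraplantar carrageenan in the paw, and inflammation and hyperalgesia developed within 2 h. At that point the compound was given orally. Reversal of thermal hyperalgesia was read as time to paw withdrawal. Significance was tested against vehicle (P <0.05, P <0.01).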
# [10] = Bioavailability in rat; format: ADME, organism-based; conditions: in vivo
structure (smiles),measurement,setting,value
CC[C@@H]1C[C@](CN)(CC(=O)O)C[C@@H]1CC,IC50,[1],4.2 µM
C[C@@H]1CC(CN)(CC(=O)O)C[C@H]1C,IC50,[1],0.882 µM
C[C@@H]1C[C@](CN)(CC(=O)O)C[C@@H]1C,IC50,[1],0.153 µM
C[C@@H]1C[C@@](CN)(CC(=O)O)C[C@@H]1C,IC50,[1],0.107 µM
C[C@@H]1CC[C@@](CN)(CC(=O)O)C1,IC50,[1],0.071 µM
C[C@@H]1CC[C@](CN)(CC(=O)O)C1,IC50,[1],0.03 µM
CCC[C@H]1CC(CN)(CC(=O)O)C[C@@H]1C (mixture of isomers),IC50,[1],0.021 µM
CC[C@H]1CC(CN)(CC(=O)O)C[C@@H]1CC (racemic),IC50,[1],1.1 µM
C[C@H]1CC(CN)(CC(=O)O)C[C@@H]1C (relative stereo) [ATAGABALIN],Activity,[2],Toxic
same,Activity,[3],Dose-dependent effect
same,minimal effective dose,[3]; read-out: MED,10 mg/kg
same,Activity,[4],Toxic
same,Tmax,[5],1.2 h
same,clearance,[6],0.24 L/h/kg
same,IC50,[1],0.022 µM
same,half-life,[7],2.4 h
same,logD,[8],-1
same,Activity,[9],Active
same,bioavailability,[10],87%
